Entries after “also recorded” stand apart in the source; their conditions may differ.
Key:
GST-Bfl-1 [1] = target: T1, GST-Bfl-1 (Homo sapiens, UniProt Q16548); experiment: High-throughput fluorescence polarization; type: binding; conditions: result in words
T1 sequence (Q16548 1-175): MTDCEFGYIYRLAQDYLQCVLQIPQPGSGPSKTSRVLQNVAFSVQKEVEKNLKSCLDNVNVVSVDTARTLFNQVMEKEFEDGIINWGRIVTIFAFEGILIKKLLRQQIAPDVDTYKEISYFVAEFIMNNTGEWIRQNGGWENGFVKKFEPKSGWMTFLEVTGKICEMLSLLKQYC

GST-Bfl-1 [2] = target: T1, GST-Bfl-1; experiment: LanthaScreen TR-FRET assay, FITC-Bid BH3 peptide / GST-tagged protein; type: binding; conditions: result in words
In short: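 Test compound at 10 concentrations (2-fold serial dilution, 10% DMSO), in duplicate wells. Preincubated 1 h at 4 °C with GST-Bfl-1 (7.4 nM working solution, Bis-Tris pH 7.0 buffer). Then FITC-Bid (5.6 nM) plus Tb-antibody (2.5 nM) working solution added, 4 h at room temperature in the dark. Read in time-resolved mode: excitation 340 nm, 0.1 ms delay, 1 ms integration, 5 reads averaged. Signal is the 520/490 nm ratio. Controls were buffer without protein and DMSO.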

[3] = system: H69AR small cell lung tumor cell; experiment: Cell-based viability study, tumor cell growth; parameters: species or system human; conditions: concentration of 10 μM; note [21]
mammalian cell line = experiment: Cell viability in a mammalian cell line; type: cell-based; conditions: note [21]

| Compound | Potency of Bfl-1 inhibition in words (FP / assay not specified) (GST-Bfl-1 [1]) | also measured |
| --- | --- | --- |
| CN1CCN(C2=C(Cl)C(=O)N(c3ccc(Cl)c(Cl)c3)C2=O)CC1 [Compound 1] | submicromolar potency | Potency of Bfl-1 inhibition in words (TR-FRET) (GST-Bfl-1 [2]): submicromolar potency; Inhibition of human H69AR small cell lung tumor cell growth [3]: inhibition of human H69AR small cell lung tumor cell growth was observed |
| O=C1C(Cl)=C(N2CCCCC2)C(=O)N1c1ccc(Cl)c(Cl)c1 [Compound 19] | – | Effect on cell viability (mammalian cell line; 15 μg/mL): decreased cell viability |
| CN(C)C1=C(Cl)C(=O)N(c2ccc(Cl)c(Cl)c2)C1=O [Compound 21] | equipotent to original hit 1; also recorded: Submicromolar | Effect on cell viability in a mammalian cell line (mammalian cell line; concentration not given): not inhibitory to cell viability |
| O=C1C(Cl)=C(N2CCOCC2)C(=O)N1c1ccc(Cl)c(Cl)c1 [Compound 22] | equipotent to original hit 1; also recorded: Submicromolar | – |
| C[C@@H]1CN(C2=C(Cl)C(=O)N(c3ccc(Cl)c(Cl)c3)C2=O)CCN1 [Compound 24] | equipotent to original hit 1; also recorded: Submicromolar | – |
| O=C1C(Cl)=C(N2CCN(CCO)CC2)C(=O)N1c1ccc(Cl)c(Cl)c1 [Compound 28] | Submicromolar | – |
| O=C1C(Cl)=C(N2CCN(CCOCCO)CC2)C(=O)N1c1ccc(Cl)c(Cl)c1 [Compound 29] | Submicromolar | – |
| O=C1C(Cl)=C(N2CCN(C/C=C/c3ccccc3)CC2)C(=O)N1c1ccc(Cl)c(Cl)c1 [Compound 38] | Submicromolar | – |

Source: article PMC2987701 (Bioorganic & medicinal chemistry letters, 2010)
